From ChEMBL document CHEMBL2073884, “Functional characterization of pH-sensitive organic anion transporting polypeptide OATP-B in human” (J Pharmacol Exp Ther, 2004)

What was measured:
Format in all cases: functional, cell-based
[1] = biological target: T1, Solute carrier organic anion transporter family member 2B1 (Homo sapiens, UniProt O94956); experiment: TP_TRANSPORTER: uptake (pH 5.0) of Lactate at a concentration of 1.91 u M in OATP-B-expressing HEK293 cells; details: hek293, pH 5, 1.91 µM
T1 sequence (O94956 whole entry): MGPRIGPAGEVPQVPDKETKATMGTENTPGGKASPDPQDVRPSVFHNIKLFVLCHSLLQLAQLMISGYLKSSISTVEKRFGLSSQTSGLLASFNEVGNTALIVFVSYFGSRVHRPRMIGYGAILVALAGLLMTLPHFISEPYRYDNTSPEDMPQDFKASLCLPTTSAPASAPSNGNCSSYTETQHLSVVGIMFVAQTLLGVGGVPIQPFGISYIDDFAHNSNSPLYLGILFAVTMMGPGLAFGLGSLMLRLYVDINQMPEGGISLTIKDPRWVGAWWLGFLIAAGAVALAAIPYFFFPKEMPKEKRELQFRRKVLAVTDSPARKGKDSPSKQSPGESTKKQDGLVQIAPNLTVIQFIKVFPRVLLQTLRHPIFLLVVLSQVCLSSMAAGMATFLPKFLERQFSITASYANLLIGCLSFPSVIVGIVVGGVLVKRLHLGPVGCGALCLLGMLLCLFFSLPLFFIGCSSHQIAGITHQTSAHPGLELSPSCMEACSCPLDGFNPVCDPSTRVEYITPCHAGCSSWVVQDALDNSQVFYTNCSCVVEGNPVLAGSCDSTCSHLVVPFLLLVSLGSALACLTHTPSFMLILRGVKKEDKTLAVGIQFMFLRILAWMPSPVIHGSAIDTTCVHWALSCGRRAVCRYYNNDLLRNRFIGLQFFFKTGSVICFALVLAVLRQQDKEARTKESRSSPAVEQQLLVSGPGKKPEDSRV
How it was run: (§1)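 HEK293 cells transiently transfected with pcDNA3/OATP-B (calcium phosphate) or empty vector were used 40-48 h later. Suspensions were preincubated 20 min at 37°C in HEPES saline (pH 7.4), then incubated 10 min in MES/Tris-buffered uptake medium (pH 5.0 or 7.4). Cells were separated by silicone-oil centrifugal filtration. Uptake was inulin-corrected, expressed as µL/mg protein, and mock-subtracted; n=3-4.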

[2] = biological target: T1, Solute carrier organic anion transporter family member 2B1; experiment: TP_TRANSPORTER: uptake (pH 7.4) of Lactate at a concentration of 1.91 u M in OATP-B-expressing HEK293 cells; details: hek293, pH 7.4, 1.91 µM; how it was run: as §1
[3] = biological target: T1, Solute carrier organic anion transporter family member 2B1; experiment: TP_TRANSPORTER: uptake (pH 7.4) of Dehydroepiandrosterone-3-sulfate at a concentration of 2.98 nM in OATP-B-expressing HEK293 cells; details: hek293, pH 7.4, 0.00298 µM
How it was run: (§2)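 HEK293 cells transiently transfected with OATP-B cDNA (calcium phosphate) or vector alone (mock), used 40-48 h later as suspensions. Preincubated 20 min at 37°C in HEPES buffer pH 7.4, then incubated with radiolabeled compound in uptake medium pH 5.0 or 7.4. DHEAS was taken up for 5 min; estradiol-17ß-glucuronide for 10 min. Cells separated by silicone oil/paraffin centrifugal filtration and counted by scintillation. Uptake (µL/mg protein) corrected for [14C]inulin adsorption; mock subtracted; n=3 or 4.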

[4] = biological target: T1, Solute carrier organic anion transporter family member 2B1; experiment: TP_TRANSPORTER: uptake (pH 5.0) of Dehydroepiandrosterone-3-sulfate at a concentration of 2.98 nM in OATP-B-expressing HEK293 cells; details: hek293, pH 5, 0.00298 µM; how it was run: as §2
[5] = biological target: T1, Solute carrier organic anion transporter family member 2B1; experiment: TP_TRANSPORTER: uptake (pH 5.0) of Estrone-3-sulfate at a concentration of 5.43 nM in OATP-B-expressing HEK293 cells; details: hek293, pH 5, 0.00543 µM
How it was run: (§3)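 OATP-B- or vector-transfected HEK293 cells were harvested 40-48 h after transfection and preincubated 20 min at 37°C in pH 7.4 HEPES saline. [3H]estrone-3-sulfate uptake was run for 1 min in uptake medium at pH 5.0 or 7.4 and stopped by silicone-oil centrifugal filtration. Radioactivity was counted by scintillation, corrected for [14C]inulin adsorption and given as µL/mg protein. Mock uptake was subtracted; n=3-4.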

[6] = biological target: T1, Solute carrier organic anion transporter family member 2B1; experiment: TP_TRANSPORTER: uptake (pH 7.4) of Estrone-3-sulfate at a concentration of 5.43 nM in OATP-B-expressing HEK293 cells; details: hek293, pH 7.4, 0.00543 µM; how it was run: as §3
[7] = biological target: T1, Solute carrier organic anion transporter family member 2B1; experiment: TP_TRANSPORTER: uptake (pH 7.4) of Fexofenadine at a concentration of 10 u M in OATP-B-expressing HEK293 cells; details: hek293, pH 7.4, 10 µM
How it was run: (§4)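 Transiently transfected OATP-B or mock HEK293 cells were preincubated 20 min at 37°C (pH 7.4), then exposed for 30 min to uptake medium at pH 5.0 or 7.4. Pellets were collected through silicone oil, sonicated, extracted in 50% methanol, dried and quantified by HPLC (ODS column, fluorescence ex 240/em 290 nm). Results are µL/mg protein after mock subtraction; n=3-4.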

[8] = biological target: T1, Solute carrier organic anion transporter family member 2B1; experiment: TP_TRANSPORTER: uptake (pH 5.0) of Fexofenadine at a concentration of 10 u M in OATP-B-expressing HEK293 cells; details: hek293, pH 5, 10 µM; how it was run: as §4
[9] = biological target: T1, Solute carrier organic anion transporter family member 2B1; experiment: TP_TRANSPORTER: uptake (pH 7.4) of Estradiol-17beta-D-glucuronide at a concentration of 5.72 nM in OATP-B-expressing HEK293 cells; details: hek293, pH 7.4, 0.00572 µM; how it was run: as §2
[10] = biological target: T1, Solute carrier organic anion transporter family member 2B1; experiment: TP_TRANSPORTER: uptake (pH 5.0) of Estradiol-17beta-D-glucuronide at a concentration of 5.72 nM in OATP-B-expressing HEK293 cells; details: hek293, pH 5, 0.00572 µM; how it was run: as §2
[11] = biological target: T1, Solute carrier organic anion transporter family member 2B1; experiment: TP_TRANSPORTER: uptake (pH 7.4) of Pravastatin at a concentration of 14.7 u M in OATP-B-expressing HEK293 cells; details: hek293, pH 7.4, 14.7 µM; how it was run: as §1
[12] = biological target: T1, Solute carrier organic anion transporter family member 2B1; experiment: TP_TRANSPORTER: uptake (pH 5.0) of Pravastatin at a concentration of 14.7 u M in OATP-B-expressing HEK293 cells; details: hek293, pH 5, 14.7 µM; how it was run: as §1
[13] = substrate: C[C@]12CC[C@@H]3c4ccc(OS(=O)(=O)O)cc4CC[C@H]3[C@@H]1CCC2=O; experiment: TP_TRANSPORTER: uptake (pH 7.4) in OATP-B-expressing HEK293 cells
How it was run: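 OATP-B- or mock-transfected HEK293 suspensions. Preincubated 20 min at 37°C at pH 7.4, then substrate uptake in medium at pH 7.4 (Tris-adjusted). Uptake was separated by centrifugal filtration through oil and measured by scintillation, or by HPLC-fluorescence for fexofenadine. Expressed as cell-to-medium ratio (µL/mg protein), corrected by [14C]inulin space; OATP-B-specific = transfected minus mock; n=3 or 4.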

[14] = substrate: C[C@]12CC[C@@H]3c4ccc(OS(=O)(=O)O)cc4CC[C@H]3[C@@H]1CCC2=O; experiment: (§5) TP_TRANSPORTER: uptake (pH 5.0) in OATP-B-expressing HEK293 cells
[15] = substrate: CC[C@H](C)C(=O)O[C@H]1C[C@H](O)C=C2C=C[C@H](C)[C@H](CC[C@@H](O)C[C@@H](O)CC(=O)O)[C@H]21; experiment: as §5

C[C@@H](O)C(=O)O [D-LACTIC ACID]
Activity [1]: is not a substrate [-]
Activity [2]: is not a substrate [-]

C[C@]12CC[C@H](OS(=O)(=O)O)CC1=CC[C@@H]1[C@@H]2CC[C@]2(C)C(=O)CC[C@@H]12 [PRASTERONE SULFURIC ACID]
Activity [3]: substrate [+]
Activity [4]: substrate [+]

C[C@]12CC[C@@H]3c4ccc(OS(=O)(=O)O)cc4CC[C@H]3[C@@H]1CCC2=O [ESTRONE SULFURIC ACID]
Activity [5]: substrate [+]
Activity [6]: substrate [+]

CC(C)(C(=O)O)c1ccc(C(O)CCCN2CCC(C(O)(c3ccccc3)c3ccccc3)CC2)cc1 (stereo not given) [FEXOFENADINE]
Activity [7]: substrate [+]
Activity [8]: substrate [+]

C[C@]12CC[C@@H]3c4ccc(O)cc4CC[C@H]3[C@@H]1CC[C@@H]2O[C@@H]1O[C@H](C(=O)O)[C@@H](O)[C@H](O)[C@H]1O [ESTRADIOL 17B GLUCURONIDE]
Activity [9]: is not a substrate [-]
Activity [10]: is not a substrate [-]

CC[C@H](C)C(=O)O[C@H]1C[C@H](O)C=C2C=C[C@H](C)[C@H](CC[C@@H](O)C[C@@H](O)CC(=O)O)[C@H]21 [PRAVASTATIN]
Activity [11]: is not a substrate [-]
Activity [12]: substrate [+]

B1: Solute carrier organic anion transporter family member 2B1 (Homo sapiens) (protein)
chain: T1 sequence (O94956 whole entry)
Km [13]: 8.09 µM
Km [14]: 13.1 µM
Km [15]: 2250 µM
